Assay results from ChEMBL document CHEMBL4177764 (J Med Chem, 2018).
Active and inactive are the calls of the source. The calls are words filed in the database; no cut-off is given here.

Columns and labels:
[1] = tested on: KARPAS-299; assay: Antiproliferative activity against human KARPAS299 cells after 72 hrs by CellTiter-Glo luminescent cell viability assay; type: functional, cell-based
[2] = tested on: SU-DHL-1; assay: Antiproliferative activity against human SU-DHL1 cells after 72 hrs by CellTiter-Glo luminescent cell viability assay; type: functional, cell-based
[3] = biological target: T1, ALK tyrosine kinase receptor (Homo sapiens, UniProt Q9UM73); assay: Induction of ALK degradation in human NCI-H3122 cells after 16 hrs by immunoblot method; type: cell-based
Summary of the method: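 H3122 and Karpas 299 cells were given a dose titration for 16 h. ALK and Aurora A were then read by immunoblot. DC50 was calculated from the titrations, two independent experiments.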

[4] = biological target: T1, ALK tyrosine kinase receptor; assay: Induction of ALK degradation in human NCI-H3122 cells at 250 nM after 4 hrs by immunoblot method; type: cell-based
Target sequence in this assay (Q9UM73 19-1620 limits assumed): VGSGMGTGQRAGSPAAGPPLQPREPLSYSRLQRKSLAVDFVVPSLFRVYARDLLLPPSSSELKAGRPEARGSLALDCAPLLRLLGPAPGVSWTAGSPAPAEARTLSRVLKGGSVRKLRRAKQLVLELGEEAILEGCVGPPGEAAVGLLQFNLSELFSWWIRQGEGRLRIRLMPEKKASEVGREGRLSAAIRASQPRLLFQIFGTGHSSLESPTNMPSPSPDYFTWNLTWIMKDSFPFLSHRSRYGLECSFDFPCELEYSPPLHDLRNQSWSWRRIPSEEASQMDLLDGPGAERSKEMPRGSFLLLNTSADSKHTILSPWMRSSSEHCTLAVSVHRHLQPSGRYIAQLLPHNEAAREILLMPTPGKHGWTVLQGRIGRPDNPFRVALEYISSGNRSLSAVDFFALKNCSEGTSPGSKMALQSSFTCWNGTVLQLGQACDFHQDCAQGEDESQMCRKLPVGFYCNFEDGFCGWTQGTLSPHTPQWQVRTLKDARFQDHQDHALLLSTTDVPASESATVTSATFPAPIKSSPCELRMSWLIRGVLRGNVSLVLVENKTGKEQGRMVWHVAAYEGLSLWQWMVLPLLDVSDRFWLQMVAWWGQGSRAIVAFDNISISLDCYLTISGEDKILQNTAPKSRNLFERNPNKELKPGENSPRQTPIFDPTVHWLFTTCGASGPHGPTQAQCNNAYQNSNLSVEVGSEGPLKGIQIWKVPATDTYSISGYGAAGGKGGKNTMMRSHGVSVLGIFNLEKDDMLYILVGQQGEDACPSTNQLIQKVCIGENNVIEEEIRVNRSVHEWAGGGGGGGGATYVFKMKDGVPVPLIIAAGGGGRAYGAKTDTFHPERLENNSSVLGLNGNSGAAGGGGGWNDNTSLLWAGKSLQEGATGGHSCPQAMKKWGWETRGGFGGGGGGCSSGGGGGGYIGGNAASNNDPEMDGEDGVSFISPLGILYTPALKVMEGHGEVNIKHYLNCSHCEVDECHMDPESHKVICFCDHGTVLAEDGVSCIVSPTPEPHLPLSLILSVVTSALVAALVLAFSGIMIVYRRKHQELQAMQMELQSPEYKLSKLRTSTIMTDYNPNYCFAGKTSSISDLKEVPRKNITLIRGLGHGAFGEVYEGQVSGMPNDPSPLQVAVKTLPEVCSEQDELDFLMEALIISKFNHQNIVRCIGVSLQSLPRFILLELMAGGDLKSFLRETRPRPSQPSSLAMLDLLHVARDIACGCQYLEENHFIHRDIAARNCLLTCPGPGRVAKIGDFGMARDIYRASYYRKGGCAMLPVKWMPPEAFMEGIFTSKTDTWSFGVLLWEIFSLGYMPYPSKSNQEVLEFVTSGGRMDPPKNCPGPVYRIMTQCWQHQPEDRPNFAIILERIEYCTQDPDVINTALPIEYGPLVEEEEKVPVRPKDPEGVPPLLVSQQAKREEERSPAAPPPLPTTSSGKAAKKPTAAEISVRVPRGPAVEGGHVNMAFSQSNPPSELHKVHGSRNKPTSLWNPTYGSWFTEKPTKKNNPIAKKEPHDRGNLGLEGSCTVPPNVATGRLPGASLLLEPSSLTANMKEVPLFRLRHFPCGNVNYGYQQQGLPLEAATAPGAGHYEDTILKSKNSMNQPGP

[5] = biological target: T1, ALK tyrosine kinase receptor; assay: Induction of ALK degradation in human KARPAS299 cells at 250 nM after 8 hrs by immunoblot method; type: cell-based
Target sequence in this assay (Q9UM73 19-1620 limits assumed): as above

[6] = biological target: T1, ALK tyrosine kinase receptor; assay: Induction of ALK degradation in human KARPAS299 cells at 250 nM after 16 hrs in presence of proteasome inhibitor carfilzomib by immunoblot method; type: cell-based
Target sequence in this assay (Q9UM73 19-1620 limits assumed): as above

[7] = biological target: T1, ALK tyrosine kinase receptor; assay: Induction of ALK degradation in human NCI-H3122 cells at 250 nM after 16 hrs in presence of […] inhibitor MLN4924 by immunoblot method; type: cell-based
Target sequence in this assay (Q9UM73 19-1620 limits assumed): as above

[8] = biological target: T2, Aurora kinase A (Homo sapiens) (UniProt O14965); assay: Induction of aurora A degradation in human KARPAS299 cells at 250 nM after 16 hrs in presence of […] inhibitor MLN4924 by immunoblot method; type: cell-based
T2 sequence (whole entry): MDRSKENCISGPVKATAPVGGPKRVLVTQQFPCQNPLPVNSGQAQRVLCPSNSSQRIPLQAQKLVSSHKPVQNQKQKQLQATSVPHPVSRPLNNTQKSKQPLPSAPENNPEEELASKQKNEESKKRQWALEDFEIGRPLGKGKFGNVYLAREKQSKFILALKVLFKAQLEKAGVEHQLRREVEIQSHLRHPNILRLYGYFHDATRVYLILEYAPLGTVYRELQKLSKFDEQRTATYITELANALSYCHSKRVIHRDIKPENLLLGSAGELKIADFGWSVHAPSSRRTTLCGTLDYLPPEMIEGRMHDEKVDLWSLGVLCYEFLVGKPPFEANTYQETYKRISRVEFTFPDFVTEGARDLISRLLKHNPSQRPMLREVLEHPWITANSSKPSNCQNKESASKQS

[9] = biological target: T1, ALK tyrosine kinase receptor; assay: Induction of ALK degradation in human NCI-H3122 cells at 250 nM after 16 hrs in presence of ALK inhibitor TAE684 by immunoblot method; type: cell-based
Target sequence in this assay (Q9UM73 19-1620 limits assumed): as the sequence (Q9UM73 19-1620 limits assumed) above

[10] = biological target: T1, ALK tyrosine kinase receptor; assay: Induction of ALK degradation in human KARPAS299 cells at 250 nM after 16 hrs in presence of ALK inhibitor TAE684 by immunoblot method; type: cell-based
Target sequence in this assay (Q9UM73 19-1620 limits assumed): as the sequence (Q9UM73 19-1620 limits assumed) above

[11] = biological target: T1, ALK tyrosine kinase receptor; assay: Induction of ALK degradation in human NCI-H3122 cells at 250 nM after 16 hrs in presence of ALK inhibitor LDK378 by immunoblot method; type: cell-based
[12] = organism: Homo sapiens; assay: Antiproliferative activity against human CHLA20 cells after 72 hrs in presence of ABCB1 inhibitor tariquidar by CellTiter-Glo luminescent cell viability assay; type: functional, cell-based
[13] = tested on: SH-SY5Y; assay: Antiproliferative activity against human SH-SY5Y cells after 72 hrs in presence of ABCB1 inhibitor tariquidar by CellTiter-Glo luminescent cell viability assay; type: functional, cell-based
[14] = biological target: T1, ALK tyrosine kinase receptor; assay: Induction of ALK degradation in human CHLA20 cells at 100 nM after 16 hrs in presence of ABCB1 shRNA by immunoblot method; type: cell-based
[15] = biological target: T1, ALK tyrosine kinase receptor; assay: Induction of ALK degradation in human Kelly cells at 100 nM after 8 hrs by immunoblot method; type: cell-based
Summary of the method: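 Kelly cells were treated with 100 nM compound for varying times and lysed at each time point. ALK levels were read by immunoblot.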

[16] = biological target: T1, ALK tyrosine kinase receptor; assay: Induction of ALK degradation in human CHLA20 cells at 100 nM after 4 hrs in presence of ABCB1 inhibitor tariquidar by immunoblot method; type: cell-based
Summary of the method: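 CHLA20 cells were co-treated with 125 nM tariquidar, then treated with 100 nM compound over a time course. ALK was read by immunoblot.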

[17] = biological target: T2, Aurora kinase A (Homo sapiens); assay: Induction of aurora A degradation in human CHLA20 cells at 100 nM after 16 hrs in presence of proteasome inhibitor carfilzomib and ABCB1 inhibitor tariquidar by immunoblot method; type: cell-based
Summary of the method: (§1)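 Cells were pre-treated for 2 h with DMSO, carfilzomib, MLN4924 or pomalidomide, then treated with compound for 16 h, with immunoblot read-out. CHLA20 cells also received 125 nM tariquidar throughout.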

[18] = biological target: T2, Aurora kinase A (Homo sapiens); assay: Induction of aurora A degradation in human CHLA20 cells at 100 nM after 16 hrs in presence of […] inhibitor MLN4924 and ABCB1 inhibitor tariquidar by immunoblot method; type: cell-based; summary of the method: as §1
[19] = biological target: T2, Aurora kinase A (Homo sapiens); assay: Induction of aurora A degradation in human CHLA20 cells at 100 nM after 16 hrs in presence of pomalidomide and ABCB1 inhibitor tariquidar by immunoblot method; type: cell-based; summary of the method: as §1
[20] = biological target: T1, ALK tyrosine kinase receptor; assay: Induction of ALK degradation in human Kelly cells at 100 nM after 16 hrs in presence of ALK inhibitor TAE684 by immunoblot method; type: cell-based
Summary of the method: (§2)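 Kelly cells were pre-treated for 2 h with DMSO, carfilzomib, MLN4924, pomalidomide, TAE684 or LDK378. Degrader treatment followed for 16 h, and ALK was read by immunoblot.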

[21] = biological target: T1, ALK tyrosine kinase receptor; assay: Induction of ALK degradation in human Kelly cells at 100 nM after 16 hrs in presence of ALK inhibitor LDK378 by immunoblot method; type: cell-based; summary of the method: as §2
[22] = biological target: T1, ALK tyrosine kinase receptor; assay: Induction of ALK degradation in human CHLA20 cells assessed as decrease in ALK phosphorylation at Y1507 at 50 to 250 nM after 16 hrs in presence of ABCB1 inhibitor tariquidar by immunoblot method; type: cell-based
Summary of the method: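 CHLA20 neuroblastoma cells (ABCB1-high) were co-treated with 125 nM tariquidar throughout. They were dose-titrated for 16 hours and read by immunoblot.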

[23] = biological target: Focal adhesion kinase 1 (Homo sapiens) (UniProt Q05397); assay: Induction of PTK2 degradation in human NCI-H3122 cells at 0.01 to 1 uM after 16 hrs by immunoblot method; type: cell-based
[24] = biological target: Ribosomal protein S6 kinase alpha-1 (Homo sapiens) (UniProt Q15418); assay: Induction of RPS6KA1 degradation in human NCI-H3122 cells at 0.01 to 1 uM after 16 hrs by immunoblot method; type: cell-based
[25] = biological target: Focal adhesion kinase 1 (Homo sapiens) (UniProt Q05397); assay: Induction of PTK2 degradation in human NCI-H3122 cells at 250 nM measured over 2 to 16 hrs by immunoblot method; type: cell-based
[26] = biological target: Tyrosine-protein kinase Fer (Homo sapiens) (UniProt P16591); assay: Induction of FER degradation in human NCI-H3122 cells at 250 nM measured over 2 to 16 hrs by immunoblot method; type: cell-based
[27] = biological target: Ribosomal protein S6 kinase alpha-1 (Homo sapiens) (UniProt Q15418); assay: Induction of RPS6KA1 degradation in human NCI-H3122 cells at 250 nM measured over 2 to 16 hrs by immunoblot method; type: cell-based
[28] = biological target: Focal adhesion kinase 1 (Homo sapiens) (UniProt Q05397); assay: Induction of PTK2 degradation in human Kelly cells at 100 nM measured over 2 to 16 hrs by immunoblot method; type: cell-based
[29] = biological target: Tyrosine-protein kinase Fer (Homo sapiens) (UniProt P16591); assay: Induction of FER degradation in human Kelly cells at 100 nM measured over 2 to 16 hrs by immunoblot method; type: cell-based

Ribosomal protein S6 kinase alpha-1 (Homo sapiens), sequence (Q15418 whole entry): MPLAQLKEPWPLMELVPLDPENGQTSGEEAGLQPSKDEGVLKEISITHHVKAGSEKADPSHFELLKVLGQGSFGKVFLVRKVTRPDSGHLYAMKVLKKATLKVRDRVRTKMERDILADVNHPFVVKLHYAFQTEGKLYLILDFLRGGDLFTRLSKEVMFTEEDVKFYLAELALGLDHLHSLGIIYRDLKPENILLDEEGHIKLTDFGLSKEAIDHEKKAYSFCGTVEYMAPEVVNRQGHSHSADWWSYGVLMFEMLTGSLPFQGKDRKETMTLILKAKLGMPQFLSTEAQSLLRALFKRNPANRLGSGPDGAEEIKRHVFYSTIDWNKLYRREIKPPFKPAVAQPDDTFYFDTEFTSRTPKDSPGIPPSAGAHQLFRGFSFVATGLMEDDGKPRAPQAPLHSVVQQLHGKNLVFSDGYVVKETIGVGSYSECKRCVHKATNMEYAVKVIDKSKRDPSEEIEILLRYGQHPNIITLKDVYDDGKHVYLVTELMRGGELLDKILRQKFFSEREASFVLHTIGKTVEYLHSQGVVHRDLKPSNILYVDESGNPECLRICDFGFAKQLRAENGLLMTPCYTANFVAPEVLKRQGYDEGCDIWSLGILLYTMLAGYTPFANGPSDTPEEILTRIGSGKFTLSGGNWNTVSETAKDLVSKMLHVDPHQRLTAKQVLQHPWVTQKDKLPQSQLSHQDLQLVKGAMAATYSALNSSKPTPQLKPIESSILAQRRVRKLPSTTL
Tyrosine-protein kinase Fer (Homo sapiens), sequence (P16591 whole entry, looked up): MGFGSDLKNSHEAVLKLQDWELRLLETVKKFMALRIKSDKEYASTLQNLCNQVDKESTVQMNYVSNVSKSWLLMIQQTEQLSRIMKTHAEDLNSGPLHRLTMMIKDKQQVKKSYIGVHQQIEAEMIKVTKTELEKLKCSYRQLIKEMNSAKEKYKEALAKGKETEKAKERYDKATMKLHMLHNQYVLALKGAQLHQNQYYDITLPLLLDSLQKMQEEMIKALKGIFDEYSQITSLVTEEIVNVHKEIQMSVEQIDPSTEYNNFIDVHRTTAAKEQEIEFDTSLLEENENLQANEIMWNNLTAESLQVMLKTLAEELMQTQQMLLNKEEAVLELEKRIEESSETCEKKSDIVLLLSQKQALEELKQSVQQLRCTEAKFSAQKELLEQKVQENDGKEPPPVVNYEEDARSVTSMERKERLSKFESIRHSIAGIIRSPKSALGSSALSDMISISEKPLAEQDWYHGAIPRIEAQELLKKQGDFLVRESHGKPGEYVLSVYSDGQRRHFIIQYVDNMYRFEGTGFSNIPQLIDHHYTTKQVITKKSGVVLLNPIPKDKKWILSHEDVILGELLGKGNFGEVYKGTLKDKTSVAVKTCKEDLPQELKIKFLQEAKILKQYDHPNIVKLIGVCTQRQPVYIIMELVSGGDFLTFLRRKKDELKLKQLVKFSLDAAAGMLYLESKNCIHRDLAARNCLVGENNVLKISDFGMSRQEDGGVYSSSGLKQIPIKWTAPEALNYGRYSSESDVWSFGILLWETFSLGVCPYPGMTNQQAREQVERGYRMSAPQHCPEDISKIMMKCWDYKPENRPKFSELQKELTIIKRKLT
Focal adhesion kinase 1 (Homo sapiens), sequence (Q05397 2-1052 limits assumed): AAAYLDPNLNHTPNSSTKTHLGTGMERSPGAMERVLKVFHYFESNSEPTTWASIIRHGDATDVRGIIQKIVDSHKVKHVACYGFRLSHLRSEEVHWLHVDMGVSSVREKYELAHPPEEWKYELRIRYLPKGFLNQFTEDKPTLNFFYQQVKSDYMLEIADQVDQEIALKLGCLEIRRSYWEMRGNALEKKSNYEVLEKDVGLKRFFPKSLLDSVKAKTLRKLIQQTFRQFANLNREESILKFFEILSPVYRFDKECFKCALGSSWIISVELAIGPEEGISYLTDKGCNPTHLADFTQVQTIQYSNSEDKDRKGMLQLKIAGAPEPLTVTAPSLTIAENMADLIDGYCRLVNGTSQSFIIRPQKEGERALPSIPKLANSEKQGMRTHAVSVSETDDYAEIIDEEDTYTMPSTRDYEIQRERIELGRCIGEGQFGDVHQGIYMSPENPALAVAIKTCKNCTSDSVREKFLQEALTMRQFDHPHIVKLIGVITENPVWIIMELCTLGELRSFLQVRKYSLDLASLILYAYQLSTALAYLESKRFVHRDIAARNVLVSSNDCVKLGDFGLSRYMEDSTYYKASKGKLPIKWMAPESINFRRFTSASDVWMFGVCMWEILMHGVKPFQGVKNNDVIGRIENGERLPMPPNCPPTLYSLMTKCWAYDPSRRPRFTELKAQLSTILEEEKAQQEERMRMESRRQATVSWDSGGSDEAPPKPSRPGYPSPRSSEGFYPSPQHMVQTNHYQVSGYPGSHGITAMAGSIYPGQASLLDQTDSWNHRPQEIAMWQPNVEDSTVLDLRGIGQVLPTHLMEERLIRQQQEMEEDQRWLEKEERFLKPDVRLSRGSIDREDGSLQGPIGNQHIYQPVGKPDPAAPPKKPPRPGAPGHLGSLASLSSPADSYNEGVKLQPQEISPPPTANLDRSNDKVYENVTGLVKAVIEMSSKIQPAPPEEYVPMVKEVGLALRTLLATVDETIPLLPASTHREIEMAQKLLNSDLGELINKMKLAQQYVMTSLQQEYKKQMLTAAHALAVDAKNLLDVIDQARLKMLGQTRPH

DC50 [3] [nM] | Activity [4] | Activity [5] | Activity [6] | Activity [7] | Activity [8] | Activity [9] | Activity [10] | Activity [11] | Activity [14] | Activity [15] | Activity [16] | Activity [17] | Activity [18] | Activity [19] | Activity [20] | SMILES | Activity [1] | Activity [2] | Activity [12] | Activity [13] | other results
10 | Active | Active | inactive | inactive | inactive | inactive | inactive | Active | Active | Active | Active | inactive | inactive | inactive | inactive | COc1cc(N2CCN(CCOCCOCCNC(=O)CNc3cccc4c3C(=O)N(C3CCC(=O)NC3=O)C4=O)CC2)ccc1Nc1ncc(Cl)c(Nc2ccccc2S(=O)(=O)C(C)C)n1 (stereo not drawn) | Active | Active | Active | Active | Activity [21]: inactive; Activity [22]: Active; Activity [23]: Active; Activity [24]: Active; Activity [25]: Active; Activity [26]: Active; Activity [27]: Active; Activity [28]: Active; Activity [29]: Active
10 | Active | Active | inactive | inactive | inactive | inactive | inactive | Active | Active | Active | Active | inactive | inactive | inactive | inactive | Cc1cc(Nc2ncc(Cl)c(Nc3ccccc3S(=O)(=O)C(C)C)n2)c(OC(C)C)cc1C1CCN(CCOCCOCCNC(=O)CNc2cccc3c2C(=O)N(C2CCC(=O)NC2=O)C3=O)CC1 (stereo not drawn) | Active | Active | Active | Active | Activity [21]: inactive; Activity [22]: Active; Activity [23]: Active; Activity [24]: Active; Activity [25]: Active; Activity [26]: Active; Activity [27]: Active; Activity [28]: Active; Activity [29]: Active
